Test [1] concerns the target T1, Steroid 17-alpha-hydroxylase/17,20 lyase (Homo sapiens, UniProt P05093).
T1 sequence (P05093 whole entry): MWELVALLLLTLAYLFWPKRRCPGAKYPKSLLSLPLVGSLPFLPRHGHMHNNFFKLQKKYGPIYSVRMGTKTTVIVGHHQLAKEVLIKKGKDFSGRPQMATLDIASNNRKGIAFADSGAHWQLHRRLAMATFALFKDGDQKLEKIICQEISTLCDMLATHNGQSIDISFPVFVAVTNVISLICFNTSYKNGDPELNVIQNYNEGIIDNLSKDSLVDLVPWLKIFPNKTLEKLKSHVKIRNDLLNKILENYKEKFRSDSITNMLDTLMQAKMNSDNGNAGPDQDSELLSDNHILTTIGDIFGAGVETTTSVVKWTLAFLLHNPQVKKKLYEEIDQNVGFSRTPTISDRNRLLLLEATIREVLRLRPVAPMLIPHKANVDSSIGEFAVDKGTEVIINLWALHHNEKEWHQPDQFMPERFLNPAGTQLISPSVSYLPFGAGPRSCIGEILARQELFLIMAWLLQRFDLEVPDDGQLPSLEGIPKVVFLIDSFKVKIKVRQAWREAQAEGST
In words: Inhibition of Cytochrome P450 17 from human testicular microsomes at 2.5 uM; n.i. means no inhibition. In outline: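 Human testicular microsomes as P450 17 source, with progesterone in large excess (25 µM) as substrate. Inhibitor was tested at 2.5 µM. The 16α- and 17α-hydroxyprogesterone products were quantified by reverse-phase HPLC with UV detection. No lyase products form with the human enzyme. Values are means of at least two experiments.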

For test [2], the target named is T2, Steroid 17-alpha-hydroxylase/17,20 lyase (Rattus norvegicus, UniProt P11715).
T2 sequence (P11715 whole entry): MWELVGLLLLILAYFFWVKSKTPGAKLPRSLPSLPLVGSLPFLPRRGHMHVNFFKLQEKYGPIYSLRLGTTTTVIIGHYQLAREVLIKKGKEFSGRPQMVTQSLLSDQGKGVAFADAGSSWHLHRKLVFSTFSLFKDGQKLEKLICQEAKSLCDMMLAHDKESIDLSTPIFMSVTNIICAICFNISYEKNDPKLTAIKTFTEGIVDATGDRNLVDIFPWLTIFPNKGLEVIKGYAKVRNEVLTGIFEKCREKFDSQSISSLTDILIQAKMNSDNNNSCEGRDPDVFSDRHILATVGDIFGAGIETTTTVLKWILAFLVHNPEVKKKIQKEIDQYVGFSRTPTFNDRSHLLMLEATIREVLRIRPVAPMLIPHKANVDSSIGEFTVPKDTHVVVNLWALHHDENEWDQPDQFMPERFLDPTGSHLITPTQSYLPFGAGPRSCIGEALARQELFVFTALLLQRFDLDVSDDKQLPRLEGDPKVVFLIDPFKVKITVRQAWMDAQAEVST
In words: Inhibition of Cytochrome P450 17 from rat testicular microsomes at 125 uM; n.i. means no inhibition. In outline:
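Rat testicular microsomes as P450 17 source, with progesterone substrate at 25 µM. […] Products were quantified by reverse-phase HPLC with UV detection. Values are means of at least two experiments.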

The target in test [3] is T3, Cholesterol side-chain cleavage enzyme, mitochondrial (Bos taurus, UniProt P00189).
T3 sequence (P00189 whole entry): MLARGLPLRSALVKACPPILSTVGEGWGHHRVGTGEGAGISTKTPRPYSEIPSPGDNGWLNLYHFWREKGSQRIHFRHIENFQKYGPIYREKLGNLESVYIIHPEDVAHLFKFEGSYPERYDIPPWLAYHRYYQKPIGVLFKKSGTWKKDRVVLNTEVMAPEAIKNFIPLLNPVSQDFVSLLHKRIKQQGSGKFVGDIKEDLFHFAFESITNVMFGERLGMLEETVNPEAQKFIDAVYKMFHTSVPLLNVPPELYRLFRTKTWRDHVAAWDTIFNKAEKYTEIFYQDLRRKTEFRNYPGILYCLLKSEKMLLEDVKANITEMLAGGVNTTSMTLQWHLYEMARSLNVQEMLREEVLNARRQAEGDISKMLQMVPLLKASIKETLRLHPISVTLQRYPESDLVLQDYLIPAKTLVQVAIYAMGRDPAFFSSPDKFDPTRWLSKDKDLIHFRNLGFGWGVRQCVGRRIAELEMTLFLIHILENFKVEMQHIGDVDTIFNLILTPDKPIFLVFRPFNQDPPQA
In words: Inhibition of P450 scc.

For test [4], the target named is T4, 3-oxo-5-alpha-steroid 4-dehydrogenase 2 (Homo sapiens, UniProt P31213).
T4 sequence (P31213 whole entry): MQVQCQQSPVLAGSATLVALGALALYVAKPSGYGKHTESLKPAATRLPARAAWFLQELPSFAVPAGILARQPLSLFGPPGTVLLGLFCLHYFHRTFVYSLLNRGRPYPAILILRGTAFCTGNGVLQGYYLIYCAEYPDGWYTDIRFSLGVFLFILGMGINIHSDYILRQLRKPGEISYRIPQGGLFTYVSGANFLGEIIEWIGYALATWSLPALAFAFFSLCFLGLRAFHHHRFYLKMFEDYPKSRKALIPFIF
In words: Inhibition of Steroid 5-alpha-reductase type 2 isozyme. In short, it runs like this: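 The enzyme source for the type II isozyme was prostate homogenate from patients with benign prostatic hyperplasia (BPH).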

The target in test [5] is T1, Steroid 17-alpha-hydroxylase/17,20 lyase. In words: Binding affinity for Cytochrome P450 17 from human testicular microsomes. In short, it runs like this:
(§1)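 Ki was determined by the method of Lee and Wilson in the testicular microsome P450 17 assay. Inhibitor was used between its IC40 and IC70 values, with progesterone at 1.25–20 µM and 15 min incubation. All other parameters matched the regular assay. Kinetics were analysed by Lineweaver-Burk plot.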

In test [6] the target is T2, Steroid 17-alpha-hydroxylase/17,20 lyase. In words: Binding affinity for Cytochrome P450 17 from rat testicular microsomes. In short, it runs like this:
as §1

Test [7] concerns the target T5, Thromboxane-A synthase (Homo sapiens, UniProt P24557).
T5 sequence (P24557 whole entry): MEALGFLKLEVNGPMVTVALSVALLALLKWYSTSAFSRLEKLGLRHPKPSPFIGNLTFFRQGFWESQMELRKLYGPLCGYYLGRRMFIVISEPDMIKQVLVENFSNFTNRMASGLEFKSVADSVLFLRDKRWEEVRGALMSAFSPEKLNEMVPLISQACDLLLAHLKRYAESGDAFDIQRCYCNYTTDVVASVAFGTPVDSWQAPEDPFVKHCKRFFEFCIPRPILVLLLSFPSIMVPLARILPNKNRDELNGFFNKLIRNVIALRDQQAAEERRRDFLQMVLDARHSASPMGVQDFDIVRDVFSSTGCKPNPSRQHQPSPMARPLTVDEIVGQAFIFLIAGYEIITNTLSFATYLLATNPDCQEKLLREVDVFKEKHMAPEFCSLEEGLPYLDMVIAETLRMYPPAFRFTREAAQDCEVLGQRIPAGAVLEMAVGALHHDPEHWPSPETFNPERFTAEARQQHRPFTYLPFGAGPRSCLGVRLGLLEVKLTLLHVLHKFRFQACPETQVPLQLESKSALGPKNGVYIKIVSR
In words: Inhibition of thromboxane synthase P450 TXA2.

Test [8] addresses T1, Steroid 17-alpha-hydroxylase/17,20 lyase. In words: Tested for inhibitory activity against Cytochrome P450 17 from human testicular microsomes.
For test [9], the species on record is Rattus norvegicus. In words: Percent reduction in plasma testosterone after 2 hr. It counts as functional. In short, it runs like this: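 Adult male Sprague-Dawley rats, 7–8 per group, received a single intraperitoneal dose of 0.019 mmol/kg in olive oil/benzyl alcohol (95:5). Blood was taken by cardiac puncture under diethyl ether anesthesia at 2 h. Plasma testosterone was measured by RIA with [125I]testosterone, in ng/mL.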

The species entered for test [10] is Rattus norvegicus. In words: Percent reduction in plasma testosterone after 6 hr; ne means No effect. It counts as functional, organism-based. In short, it runs like this: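 Adult male Sprague-Dawley rats, 7–8 per group, received a single intraperitoneal dose of 0.019 mmol/kg in olive oil/benzyl alcohol (95:5). Blood was drawn by cardiac puncture under diethyl ether anesthesia at 6 h. Plasma testosterone was quantified by RIA using [125I]testosterone, in ng/mL.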

In test [11] the target is T6, Aromatase (Homo sapiens, UniProt P11511).
T6 sequence (P11511 whole entry): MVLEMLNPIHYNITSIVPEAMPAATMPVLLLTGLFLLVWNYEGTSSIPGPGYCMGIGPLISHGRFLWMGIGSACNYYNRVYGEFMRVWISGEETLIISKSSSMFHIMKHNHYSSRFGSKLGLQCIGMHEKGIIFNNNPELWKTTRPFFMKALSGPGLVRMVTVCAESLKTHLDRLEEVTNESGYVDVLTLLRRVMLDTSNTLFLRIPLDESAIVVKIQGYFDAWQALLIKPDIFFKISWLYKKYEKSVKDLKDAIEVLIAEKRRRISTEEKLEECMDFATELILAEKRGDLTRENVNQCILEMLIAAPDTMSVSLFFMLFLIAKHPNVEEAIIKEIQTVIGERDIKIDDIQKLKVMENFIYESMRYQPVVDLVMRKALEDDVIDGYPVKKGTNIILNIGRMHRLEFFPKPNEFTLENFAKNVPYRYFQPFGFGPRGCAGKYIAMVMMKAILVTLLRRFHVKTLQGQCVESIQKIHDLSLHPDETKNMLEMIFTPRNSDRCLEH
In words: Inhibition of Cytochrome P450 19A1.

Test [12] deals with T2, Steroid 17-alpha-hydroxylase/17,20 lyase. In words: Inhibition of Cytochrome P450 17 from rat testicular microsomes. In outline: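 Rat testicular microsomes incubated with progesterone substrate at 25 µM. Products were quantified by reverse-phase HPLC with UV detection. IC50 is the inhibitor concentration giving 50% inhibition, as the mean of at least two experiments, with deviations within 5%.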

From ChEMBL document CHEMBL1133116, “Synthesis and evaluation of 17-aliphatic heterocycle-substituted steroidal inhibitors of 17alpha-hydroxylase/C17-20-lyase (P450 17)” (J Med Chem, 2000) come the findings set out here.

Activity calls are given as the source filed them. No cut-off for these calls is given here.

As for `COC1CC[C@@]2(C)C(=CC[C@H]3[C@@H]4CC[C@@H](C5CO5)[C@@]4(C)CC[C@@H]32)C1` (some centres not stated), the concentration for half-maximal inhibition (IC50) result in test [1] and in [2] was “Not Active” throughout.
On to `C[C@]12CC[C@H]3[C@@H](CC=C4C[C@@H](O)CC[C@@]43C)[C@@H]1CC[C@@H]2[C@H]1CN1`, for which the IC50 in test [3] was over 25000 nM; in test [4], 10000 nM; in test [7], 4000 nM; in test [8], 540 nM; in test [11] it was over 50000 nM; in [12] it was 210 nM. Also, the figures for the inhibitory constant (Ki) in test [5] and in test [6] were 8 nM and 3 nM, respectively. Also, the Reduction in test [9] was 81%. Moreover, the Reduction entry in [10] was “inactive”.
